Values after ≈ are worked out from the molar mass of the structure shown.
What was measured:
Assay type in all cases: functional
Klebsiella pneumoniae [1] = assay: Antimicrobial activity against Klebsiella pneumoniae MTCC 3384 at 50 ug/ml after 24 hrs by disc diffusion method; details: MTCC 3384, 24 h, read-out: DIZ
Method in brief: (§1)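 Agar diffusion read-out is the diameter of the inhibition zone in mm. Each test was run in six replicates and reported as mean ± standard deviation, taken from at least three determinations.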

Aspergillus flavus [2] = assay: Antimicrobial activity against Aspergillus flavus MTCC 873 after 48 hrs by microdilution method; details: MTCC 873, 48 h
Method in brief: (§2)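 The minimal inhibitory concentration was determined by dilution, alongside minimal bactericidal concentration for bacterial strains and minimal fungicidal concentration for fungal strains. Tests were run in six replicates, and the value is the mean of at least three determinations.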

Aspergillus niger [3] = assay: Antimicrobial activity against Aspergillus niger MTCC 281 at 100 ug/ml after 48 hrs by disc diffusion method; details: MTCC 281, 48 h, read-out: DIZ; method in brief: as §1
Staphylococcus aureus [4] = assay: Antimicrobial activity against Staphylococcus aureus MTCC 96 after 24 hrs by microdilution method; details: MTCC 96, 24 h; method in brief: as §2
Escherichia coli [5] = assay: Antimicrobial activity against Escherichia coli MTCC 724 after 24 hrs by microdilution method; details: MTCC 724, 24 h; method in brief: as §2
Bacillus cereus [6] = assay: Antimicrobial activity against Bacillus cereus MTCC 8372 at 50 ug/ml after 24 hrs by disc diffusion method; details: MTCC 8372, 24 h, read-out: DIZ; method in brief: as §1
Staphylococcus aureus [7] = assay: Antimicrobial activity against Staphylococcus aureus MTCC 96 at 100 ug/ml after 24 hrs by disc diffusion method; details: MTCC 96, 24 h, read-out: DIZ; method in brief: as §1
Fusarium verticillioides [8] = assay: Antimicrobial activity against Fusarium moniliforme MTCC 156 at 50 ug/ml after 48 hrs by disc diffusion method; details: MTCC 156, 48 h, read-out: DIZ; method in brief: as §1
Fusarium verticillioides [9] = assay: Antimicrobial activity against Fusarium moniliforme MTCC 156 at 100 ug/ml after 48 hrs by disc diffusion method; details: MTCC 156, 48 h, read-out: DIZ; method in brief: as §1
Fusarium oxysporum [10] = assay: Antimicrobial activity against Fusarium oxysporum MTCC 284 at 50 ug/ml after 48 hrs by disc diffusion method; details: MTCC 284, 48 h, read-out: DIZ; method in brief: as §1
Aspergillus niger [11] = assay: Antimicrobial activity against Aspergillus niger MTCC 281 at 50 ug/ml after 48 hrs by disc diffusion method; details: MTCC 281, 48 h, read-out: DIZ; method in brief: as §1
Aspergillus niger [12] = assay: Antimicrobial activity against Aspergillus niger MTCC 281 after 48 hrs by microdilution method; details: MTCC 281, 48 h; method in brief: as §2
Bacillus cereus [13] = assay: Antimicrobial activity against Bacillus cereus MTCC 8372 after 24 hrs by microdilution method; details: MTCC 8372, 24 h; method in brief: as §2
Fusarium oxysporum [14] = assay: Antimicrobial activity against Fusarium oxysporum MTCC 284 after 48 hrs by microdilution method; details: MTCC 284, 48 h; method in brief: as §2
Aspergillus flavus [15] = assay: Antimicrobial activity against Aspergillus flavus MTCC 873 at 50 ug/ml after 48 hrs by disc diffusion method; details: MTCC 873, 48 h, read-out: DIZ; method in brief: as §1
Klebsiella pneumoniae [16] = assay: Antimicrobial activity against Klebsiella pneumoniae MTCC 3384 after 24 hrs by microdilution method; details: MTCC 3384, 24 h; method in brief: as §2
Aspergillus flavus [17] = assay: Antimicrobial activity against Aspergillus flavus MTCC 873 at 100 ug/ml after 48 hrs by disc diffusion method; details: MTCC 873, 48 h, read-out: DIZ; method in brief: as §1
Bacillus cereus [18] = assay: Antimicrobial activity against Bacillus cereus MTCC 8372 at 100 ug/ml after 24 hrs by disc diffusion method; details: MTCC 8372, 24 h, read-out: DIZ; method in brief: as §1
Fusarium verticillioides [19] = assay: Antimicrobial activity against Fusarium moniliforme MTCC 156 after 48 hrs by microdilution method; details: MTCC 156, 48 h; method in brief: as §2
Klebsiella pneumoniae [20] = assay: Antimicrobial activity against Klebsiella pneumoniae MTCC 3384 at 100 ug/ml after 24 hrs by disc diffusion method; details: MTCC 3384, 24 h, read-out: DIZ; method in brief: as §1
Escherichia coli [21] = assay: Antimicrobial activity against Escherichia coli MTCC 724 at 50 ug/ml after 24 hrs by disc diffusion method; details: MTCC 724, 24 h, read-out: DIZ; method in brief: as §1
Fusarium oxysporum [22] = assay: Antimicrobial activity against Fusarium oxysporum MTCC 284 at 100 ug/ml after 48 hrs by disc diffusion method; details: MTCC 284, 48 h, read-out: DIZ; method in brief: as §1
Staphylococcus aureus [23] = assay: Antimicrobial activity against Staphylococcus aureus MTCC 96 at 50 ug/ml after 24 hrs by disc diffusion method; details: MTCC 96, 24 h, read-out: DIZ; method in brief: as §1
Escherichia coli [24] = assay: Antimicrobial activity against Escherichia coli MTCC 724 at 100 ug/ml after 24 hrs by disc diffusion method; details: MTCC 724, 24 h, read-out: DIZ; method in brief: as §1

SMILES | zone of inhibition at 50 µg/mL (Klebsiella pneumoniae [1]) | MFC (Aspergillus flavus [2]) | MIC (Aspergillus flavus [2]) | zone of inhibition at 100 µg/mL (Aspergillus niger [3]) | MBC (Staphylococcus aureus [4]) | MIC (Staphylococcus aureus [4]) | MBC (Escherichia coli [5]) | MIC (Escherichia coli [5]) | zone of inhibition at 50 µg/mL (Bacillus cereus [6]) | zone of inhibition at 100 µg/mL (Staphylococcus aureus [7]) | zone of inhibition at 50 µg/mL (Fusarium verticillioides [8]) | zone of inhibition at 100 µg/mL (Fusarium verticillioides [9]) | zone of inhibition at 50 µg/mL (Fusarium oxysporum [10]) | zone of inhibition at 50 µg/mL (Aspergillus niger [11]) | MFC (Aspergillus niger [12]) | MIC (Aspergillus niger [12]) | MBC (Bacillus cereus [13]) | MIC (Bacillus cereus [13]) | MFC (Fusarium oxysporum [14]) | MIC (Fusarium oxysporum [14]) | other results
COc1cc(-c2nn(-c3ccccc3)c(C)c2-c2nnc(-c3ccccc3)o2)cc(OC)c1OC | 6 mm | 275 µg/mL (≈ 587 µM) | 45 µg/mL (≈ 96 µM) | 20 mm | 155 µg/mL (≈ 331 µM) | 20 µg/mL (≈ 42.7 µM) | 170 µg/mL (≈ 363 µM) | 25 µg/mL (≈ 53.4 µM) | 11 mm | 26 mm | 5 mm | 10 mm | 8 mm | 10 mm | 220 µg/mL (≈ 470 µM) | 30 µg/mL (≈ 64 µM) | 160 µg/mL (≈ 342 µM) | 20 µg/mL (≈ 42.7 µM) | 290 µg/mL (≈ 619 µM) | 40 µg/mL (≈ 85.4 µM) | zone of inhibition at 50 µg/mL (Aspergillus flavus [15]): 6 mm; MBC (Klebsiella pneumoniae [16]): 175 µg/mL (≈ 374 µM); MIC (Klebsiella pneumoniae [16]): 25 µg/mL (≈ 53.4 µM); zone of inhibition at 100 µg/mL (Aspergillus flavus [17]): 12 mm; zone of inhibition at 100 µg/mL (Bacillus cereus [18]): 22 mm; MFC (Fusarium verticillioides [19]): 300 µg/mL (≈ 640 µM); MIC (Fusarium verticillioides [19]): 55 µg/mL (≈ 117 µM); zone of inhibition at 100 µg/mL (Klebsiella pneumoniae [20]): 10 mm; zone of inhibition at 50 µg/mL (Escherichia coli [21]): 12 mm; zone of inhibition at 100 µg/mL (Fusarium oxysporum [22]): 10 mm; zone of inhibition at 50 µg/mL (Staphylococcus aureus [23]): 10 mm; zone of inhibition at 100 µg/mL (Escherichia coli [24]): 17 mm
COc1ccc(-c2nn(-c3ccccc3)c(C)c2-c2nnc(-c3ccccc3)o2)cc1OC | 6 mm | 275 µg/mL (≈ 627 µM) | 45 µg/mL (≈ 103 µM) | 11 mm | 235 µg/mL (≈ 536 µM) | 40 µg/mL (≈ 91.2 µM) | 220 µg/mL (≈ 502 µM) | 35 µg/mL (≈ 79.8 µM) | 8 mm | 13 mm | 6 mm | 8 mm | 15 mm | 3 mm | 275 µg/mL (≈ 627 µM) | 40 µg/mL (≈ 91.2 µM) | 230 µg/mL (≈ 525 µM) | 35 µg/mL (≈ 79.8 µM) | 220 µg/mL (≈ 502 µM) | 25 µg/mL (≈ 57 µM) | zone of inhibition at 50 µg/mL (Aspergillus flavus [15]): 5 mm; MBC (Klebsiella pneumoniae [16]): 250 µg/mL (≈ 570 µM); MIC (Klebsiella pneumoniae [16]): 35 µg/mL (≈ 79.8 µM); zone of inhibition at 100 µg/mL (Aspergillus flavus [17]): 8 mm; zone of inhibition at 100 µg/mL (Bacillus cereus [18]): 16 mm; MFC (Fusarium verticillioides [19]): 290 µg/mL (≈ 661 µM); MIC (Fusarium verticillioides [19]): 55 µg/mL (≈ 125 µM); zone of inhibition at 100 µg/mL (Klebsiella pneumoniae [20]): 9 mm; zone of inhibition at 50 µg/mL (Escherichia coli [21]): 14 mm; zone of inhibition at 100 µg/mL (Fusarium oxysporum [22]): 24 mm; zone of inhibition at 50 µg/mL (Staphylococcus aureus [23]): 6 mm; zone of inhibition at 100 µg/mL (Escherichia coli [24]): 20 mm
Cc1c(-c2nnc(-c3ccccc3)o2)c(-c2ccc([N+](=O)[O-])cc2)nn1-c1ccccc1 | 9 mm | 290 µg/mL (≈ 685 µM) | 50 µg/mL (≈ 118 µM) | 12 mm | 150 µg/mL (≈ 354 µM) | 20 µg/mL (≈ 47.2 µM) | 190 µg/mL (≈ 449 µM) | 25 µg/mL (≈ 59 µM) | 14 mm | 18 mm | 5 mm | 14 mm | 8 mm | 8 mm | 290 µg/mL (≈ 685 µM) | 40 µg/mL (≈ 94.5 µM) | 150 µg/mL (≈ 354 µM) | 20 µg/mL (≈ 47.2 µM) | 280 µg/mL (≈ 661 µM) | 40 µg/mL (≈ 94.5 µM) | zone of inhibition at 50 µg/mL (Aspergillus flavus [15]): 6 mm; MBC (Klebsiella pneumoniae [16]): 180 µg/mL (≈ 425 µM); MIC (Klebsiella pneumoniae [16]): 25 µg/mL (≈ 59 µM); zone of inhibition at 100 µg/mL (Aspergillus flavus [17]): 14 mm; zone of inhibition at 100 µg/mL (Bacillus cereus [18]): 20 mm; MFC (Fusarium verticillioides [19]): 275 µg/mL (≈ 649 µM); MIC (Fusarium verticillioides [19]): 45 µg/mL (≈ 106 µM); zone of inhibition at 100 µg/mL (Klebsiella pneumoniae [20]): 12 mm; zone of inhibition at 50 µg/mL (Escherichia coli [21]): 9 mm; zone of inhibition at 100 µg/mL (Fusarium oxysporum [22]): 10 mm; zone of inhibition at 50 µg/mL (Staphylococcus aureus [23]): 10 mm; zone of inhibition at 100 µg/mL (Escherichia coli [24]): 18 mm

Source: ChEMBL document CHEMBL3098013, “Novel pyrazole integrated 1,3,4-oxadiazoles: synthesis, characterization and antimicrobial evaluation” (2014)
